Laboratory results published in ChEMBL document CHEMBL1151773, “Synthesis and biological evaluation of amide derivatives of (5,6-dimethoxy-2,3-dihydro-1H-inden-1-yl)acetic acid as anti-inflammatory agents with reduced gastrointestinal ulcerogenecity” (Eur J Med Chem, 2008).

Columns and labels:
Format in all cases: functional
[1] = test system: Mus musculus; assay: Analgesic activity in Swiss albino mouse assessed as inhibition of acetic acid-induced writhing at 100 mg/kg, po administered 60 mins before acetic acid challenge after 5 to 15 mins relative to control
Method in brief: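 Female Swiss albino mice, 20±5 g, fasted overnight with free water access, dosed orally; 1 h later injected i.p. with 1% v/v acetic acid at 0.1 ml/10 g. Writhes (full hind-limb extension) counted for 15 min, starting 5 min after injection; only animals giving 20 or more writhes used. % inhibition = 100(1−Wt/Wc) vs control group mean; six animals per group.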

[2] = test system: Rattus norvegicus; assay: Antiinflammatory activity in Wistar rat assessed as inhibition of carrageenan-induced hind paw edema volume at 100 mg/kg, po administered 60 mins before carrageenan challenge after 24 hrs relative to control
[3] = test system: Rattus norvegicus; assay: Antiinflammatory activity in Wistar rat assessed as inhibition of carrageenan-induced hind paw edema volume at 100 mg/kg, po administered 60 mins before carrageenan challenge after 6 hrs relative to control
[4] = test system: Rattus norvegicus; assay: Antiinflammatory activity in Wistar rat assessed as inhibition of carrageenan-induced hind paw edema volume at 100 mg/kg, po administered 60 mins before carrageenan challenge after 4 hrs relative to control
[5] = test system: Rattus norvegicus; assay: Antiinflammatory activity in Wistar rat assessed as inhibition of carrageenan-induced hind paw edema volume at 100 mg/kg, po administered 60 mins before carrageenan challenge after 3 hrs relative to control
[6] = test system: Rattus norvegicus; assay: Antiinflammatory activity in Wistar rat assessed as inhibition of carrageenan-induced hind paw edema volume at 100 mg/kg, po administered 60 mins before carrageenan challenge after 1 hr relative to control
[7] = test system: Rattus norvegicus; assay: Antiinflammatory activity in Wistar rat assessed as inhibition of carrageenan-induced hind paw edema volume at 100 mg/kg, po administered 60 mins before carrageenan challenge after 2 hrs relative to control
[8] = test system: Rattus norvegicus; assay: Antipyretic activity in Wistar rat assessed as change in LPS-induced rectal temperature at 100 mg/kg, po administered 30 mins before LPS challenge after 7 hrs
Method in brief: (§1)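 Adult female Wistar rats, 170±20 g, fasted 24 h, dosed orally at 09:00; 30 min later E. coli 0111:B4 phenol-extracted LPS in apyrogenic saline given i.p. Rectal temperature by telethermometer probe just before and 1–7 h hourly after LPS; temperature index calculated from these readings. n = 6.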

[9] = test system: Rattus norvegicus; assay: Antipyretic activity in Wistar rat assessed as change in LPS-induced rectal temperature at 100 mg/kg, po administered 30 mins before LPS challenge after 6 hrs; method in brief: as §1
[10] = test system: Rattus norvegicus; assay: Antipyretic activity in Wistar rat assessed as change in LPS-induced rectal temperature at 100 mg/kg, po administered 30 mins before LPS challenge after 5 hrs; method in brief: as §1
[11] = test system: Rattus norvegicus; assay: Antipyretic activity in Wistar rat assessed as change in LPS-induced rectal temperature at 100 mg/kg, po administered 30 mins before LPS challenge after 4 hrs; method in brief: as §1
[12] = test system: Rattus norvegicus; assay: Antipyretic activity in Wistar rat assessed as change in LPS-induced rectal temperature at 100 mg/kg, po administered 30 mins before LPS challenge after 2 hrs; method in brief: as §1
[13] = test system: Rattus norvegicus; assay: Antipyretic activity in Wistar rat assessed as change in LPS-induced rectal temperature at 100 mg/kg, po administered 30 mins before LPS challenge after 3 hrs; method in brief: as §1
[14] = test system: Rattus norvegicus; assay: Antipyretic activity in Wistar rat assessed as change in LPS-induced rectal temperature at 100 mg/kg, po administered 30 mins before LPS challenge after 1 hr; method in brief: as §1

| SMILES | inhibition in vivo at 100 mg/kg [1] | inhibition in vivo at 100 mg/kg [2] | inhibition in vivo at 100 mg/kg [3] | inhibition in vivo at 100 mg/kg [4] | inhibition in vivo at 100 mg/kg [5] | inhibition in vivo at 100 mg/kg [6] | inhibition in vivo at 100 mg/kg [7] | Activity [8] | Activity [9] | Activity [10] | Activity [11] | Activity [12] | Activity [13] | Activity [14] |
| --- | --- | --- | --- | --- | --- | --- | --- | --- | --- | --- | --- | --- | --- | --- |
| COc1cc2c(cc1OC)C(CC(=O)O)CC2 (stereo unspecified) | 44% | 26.7% | 20.4% | 23.9% | 27.5% | 18.8% | 24% |  |  |  |  |  |  |  |
| CCN(CC)C(=O)CC1CCc2cc(OC)c(OC)cc21 (stereo unspecified) | 27.4% | 16.7% | 31.5% | 37.5% | 37.7% | 31.2% | 40% |  |  |  |  |  |  |  |
| COc1cc2c(cc1OC)C(CC(=O)NC1CC1)CC2 (stereo unspecified) | 32.7% | 0% | 11.1% | 17.2% | 18.8% | 21.9% | 14% |  |  |  |  |  |  |  |
| CC(=O)Oc1ccccc1C(=O)O [ASPIRIN] | 61.5% |  |  |  |  |  |  | 0.23 °C | 0.17 °C | 0.11 °C | 0.05 °C | -1.45 °C | -0.51 °C | -0.43 °C |
| COc1cc2c(cc1OC)C(CC(=O)N(C)C)CC2 (stereo unspecified) | 22.6% | 23.3% | 33.3% | 35.9% | 34.8% | 25% | 36% |  |  |  |  |  |  |  |
| COc1cc2c(cc1OC)C(CC(=O)NC(C)(C)C)CC2 (stereo unspecified) | 41.8% | 40% | 31.5% | 32.8% | 33.3% | 31.2% | 32% |  |  |  |  |  |  |  |
| COc1cc2c(cc1OC)C(CC(=O)NCc1ccccc1)CC2 (stereo unspecified) | 48% | 43.3% | 30.6% | 18.8% | 14.4% | 18.8% | 24% |  |  |  |  |  |  |  |
| COc1cc2c(cc1OC)C(CC(=O)N1CCCC1)CC2 (stereo unspecified) | 19.2% | 33.3% | 22.2% | 24.2% | 26.1% | 4.69% | 20% |  |  |  |  |  |  |  |
| COc1cc2c(cc1OC)C(CC(N)=O)CC2 (stereo unspecified) | 24.6% | 26.7% | 27.8% | 31.2% | 30.4% | 18.8% | 31% |  |  |  |  |  |  |  |
| COc1cc2c(cc1OC)C(CC(=O)NC1CCCC1)CC2 (stereo unspecified) | 37% | 46.7% | 40.7% | 45.3% | 43.5% | 40.6% | 52% |  |  |  |  |  |  |  |
